Activity calls are given as the source filed them. The calls are words filed in the database; no cut-off is given here.
What was measured:
[1] = Cytotoxicity against mouse RAW264.7 cells assessed as cell viability at 10 uM after 48 hrs by MTT assay (reference value: 100%); assay type: cell-based; details: read-out: Activity
Method in brief: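 RAW264.7 cells seeded at 4 × 10^3 per well, cultured overnight, exposed to compound (DMSO 0.1% v/v) for 48 h. MTT 0.5 mg mL−1 added for 4 h at 37 °C, formazan dissolved in DMSO, OD570 read. Viability relative to medium-only cells set as 100%. Mean ± SD (n = 5), three independent experiments.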

RAW264.7 [2] = assay: Antiinflammatory activity in LPS-induced mouse RAW264.7 cells assessed as IL-6 levels at 2.5 uM pretreated for 2 hrs followed by LPS stimulation and measured after 24 hrs by ELISA (reference value: 1966.6 +/- 102.3 pg/ml); assay type: functional
Method in brief: (§1)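 RAW264.7 murine macrophages (DMEM, 10% serum, 37 °C, 5% CO2) seeded at 5 × 10^5 cells per well, pretreated 2 h with compound at 10, 5, 2.5 or 1.25 μM (DMSO 0.1% v/v), then LPS (E. coli 0127:B8) 100 ng mL−1 added. Supernatant TNF-α or IL-6 read by mouse ELISA kit after 6, 12 and 24 h. Mean ± SD, n = 3, three independent experiments.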

RAW264.7 [3] = assay: Antiinflammatory activity in LPS-induced mouse RAW264.7 cells assessed as IL-6 levels at 1.25 uM pretreated for 2 hrs followed by LPS stimulation and measured after 12 hrs by ELISA (reference value: 1394 +/- 62.6 pg/ml); assay type: functional; method in brief: as §1
RAW264.7 [4] = assay: Antiinflammatory activity in LPS-induced mouse RAW264.7 cells assessed as TNFalpha levels at 2.5 uM pretreated for 2 hrs followed by LPS stimulation and measured after 6 hrs by ELISA (reference value: 4377.1 +/- 318.6 pg/ml); assay type: functional; method in brief: as §1
[5] = target: Mitogen-activated protein kinase 1 and 3 (ERK2 and ERK1) (Mus musculus) (UniProt P63085+Q63844); assay: Inhibition of LPS-induced ERK1/2 phosphorylation in mouse RAW264.7 cells after 4 hrs by Western blot analysis; assay type: cell-based
Method in brief: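 RAW264.7 cells at 2 × 10^6 per well given fresh medium with compound (10, 5, 2.5, 1.25 μM) plus LPS 500 ng mL−1 for 4 h. Lysed in IP buffer with 1 mM PMSF, protein by BCA. Run on 12.5% SDS-PAGE and blotted. Phospho and total ERK1/2 (Thr202/Tyr204), p38 (Thr180/Tyr182), IκBα (Ser32/36) and NF-κB p65 detected by ECL. Mean ± SD, n = 3.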

RAW264.7 [6] = assay: Antiinflammatory activity in LPS-induced mouse RAW264.7 cells assessed as IL-6 levels at 2.5 uM pretreated for 2 hrs followed by LPS stimulation and measured after 6 hrs by ELISA (reference value: 472.3 +/- 25.8 pg/ml); assay type: functional; method in brief: as §1
RAW264.7 [7] = assay: Antiinflammatory activity in LPS-induced mouse RAW264.7 cells assessed as TNFalpha levels at 10 uM pretreated for 2 hrs followed by LPS stimulation and measured after 12 hrs by ELISA (reference value: 5313.7 +/- 420.9 pg/ml); assay type: functional; method in brief: as §1
RAW264.7 [8] = assay: Antiinflammatory activity in LPS-induced mouse RAW264.7 cells assessed as TNFalpha levels at 1.25 uM pretreated for 2 hrs followed by LPS stimulation and measured after 6 hrs by ELISA (reference value: 4377.1 +/- 318.6 pg/ml); assay type: functional; method in brief: as §1
RAW264.7 [9] = assay: Antiinflammatory activity in LPS-induced mouse RAW264.7 cells assessed as IL-6 levels at 1.25 uM pretreated for 2 hrs followed by LPS stimulation and measured after 6 hrs by ELISA (reference value: 472.3 +/- 25.8 pg/ml); assay type: functional; method in brief: as §1
RAW264.7 [10] = assay: Antiinflammatory activity in LPS-induced mouse RAW264.7 cells assessed as IL-6 levels at 5 uM pretreated for 2 hrs followed by LPS stimulation and measured after 12 hrs by ELISA (reference value: 1394 +/- 62.6 pg/ml); assay type: functional; method in brief: as §1
RAW264.7 [11] = assay: Antiinflammatory activity in LPS-induced mouse RAW264.7 cells assessed as TNFalpha levels at 5 uM pretreated for 2 hrs followed by LPS stimulation and measured after 6 hrs by ELISA (reference value: 4377.1 +/- 318.6 pg/ml); assay type: functional; method in brief: as §1
RAW264.7 [12] = assay: Antiinflammatory activity in LPS-induced mouse RAW264.7 cells assessed as TNFalpha levels at 10 uM pretreated for 2 hrs followed by LPS stimulation and measured after 6 hrs by ELISA (reference value: 4377.1 +/- 318.6 pg/ml); assay type: functional; method in brief: as §1
RAW264.7 [13] = assay: Antiinflammatory activity in LPS-induced mouse RAW264.7 cells assessed as TNFalpha levels at 10 uM pretreated for 2 hrs followed by LPS stimulation and measured after 24 hrs by ELISA (reference value: 9653.7 +/- 377.3 pg/ml); assay type: functional; method in brief: as §1
Danio rerio = assay: In-vivo antiinflammatory activity in 4 days post fertilized zebrafish larvae harboring coronilla-eGFP/Lyc-dsRed assessed as reduction in neutrophil recruitment to wounded tail at 5 to 20 uM measured after 3 to 6 hrs by fluorescence microscopic analysis; assay type: functional, organism-based
Method in brief: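 Double transgenic neutrophil/macrophage reporter larvae (Coronilla-eGFP/Lyc-dsRed), 4 dpf, tail-cut. […] Neutrophils and macrophages gathering at the wound imaged by fluorescence microscopy at 3 and 6 h. 6–8 larvae per group. Uncut larvae serve as blank, untreated cut larvae as control.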

Sequence of Mitogen-activated protein kinase 1 and 3 (ERK2 and ERK1) (Mus musculus) (P63085 whole entry, looked up): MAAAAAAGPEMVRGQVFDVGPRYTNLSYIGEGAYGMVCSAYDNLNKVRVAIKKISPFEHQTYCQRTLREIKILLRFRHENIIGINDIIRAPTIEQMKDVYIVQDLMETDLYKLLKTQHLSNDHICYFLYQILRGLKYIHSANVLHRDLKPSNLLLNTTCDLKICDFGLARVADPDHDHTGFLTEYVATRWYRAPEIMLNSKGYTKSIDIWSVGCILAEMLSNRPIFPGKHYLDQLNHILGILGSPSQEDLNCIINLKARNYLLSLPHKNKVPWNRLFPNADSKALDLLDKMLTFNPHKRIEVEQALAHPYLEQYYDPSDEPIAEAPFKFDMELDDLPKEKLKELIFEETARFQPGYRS
Sequence of Mitogen-activated protein kinase 1 and 3 (ERK2 and ERK1) (Mus musculus) (Q63844 whole entry, looked up): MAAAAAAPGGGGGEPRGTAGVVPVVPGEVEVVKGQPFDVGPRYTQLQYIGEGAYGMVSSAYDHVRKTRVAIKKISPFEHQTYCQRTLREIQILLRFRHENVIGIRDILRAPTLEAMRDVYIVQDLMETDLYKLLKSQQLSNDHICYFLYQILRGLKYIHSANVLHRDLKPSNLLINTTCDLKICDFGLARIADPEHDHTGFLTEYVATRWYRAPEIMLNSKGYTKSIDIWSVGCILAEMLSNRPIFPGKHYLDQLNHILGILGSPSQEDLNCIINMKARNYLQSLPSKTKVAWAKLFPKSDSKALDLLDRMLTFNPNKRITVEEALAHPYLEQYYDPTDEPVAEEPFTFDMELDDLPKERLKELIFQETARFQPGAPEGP

**Q.** With `CC1=C[C@H](O/C=C2/C(=O)O[C@@H]3c4ccccc4C[C@H]23)OC1=O` as the molecule, how does the viability at 48 h, 10 µM [1] read?
**A.** Its viability at 48 h, 10 µM is 100%.

**Q.** And the Activity (RAW264.7 [2])?
**A.** The Activity was 1729.3 pg/mL.

**Q.** And the Activity (RAW264.7 [3])?
**A.** Its Activity is 1351.9 pg/mL.

**Q.** And the Activity (RAW264.7 [4])?
**A.** Its Activity is 4276.9 pg/mL.

**Q.** What about the inhibition [5] of the same molecule?
**A.** The inhibition was “Dose-dependent effect”.

**Q.** What about the Activity (RAW264.7 [6]) of the same molecule?
**A.** Its Activity is 433.6 pg/mL.

**Q.** And the Activity (RAW264.7 [7])?
**A.** The Activity was 4685.5 pg/mL.

**Q.** And the Activity (RAW264.7 [8])?
**A.** The Activity was 4388.3 pg/mL.

**Q.** And the Activity (RAW264.7 [9])?
**A.** The Activity was 461.2 pg/mL.

**Q.** What about the Activity (RAW264.7 [10]) of the same molecule?
**A.** Its Activity is 1090.7 pg/mL.

**Q.** And the Activity (RAW264.7 [11])?
**A.** The Activity was 4140.7 pg/mL.

**Q.** And the Activity (RAW264.7 [12])?
**A.** Its Activity is 3862.3 pg/mL.

**Q.** And the Activity (RAW264.7 [13])?
**A.** Its Activity is 8660.7 pg/mL.

**Q.** And the Activity (Danio rerio)?
**A.** The Activity was “Active”.

**Q.** For `CC1=C[C@@H](O/C=C2/C(=O)O[C@H]3c4ccccc4C[C@@H]23)OC1=O`, which viability at 48 h, 10 µM [1] is on record?
**A.** Its viability at 48 h, 10 µM is 99.2%.

**Q.** What about the Activity (RAW264.7 [2]) of the same molecule?
**A.** The Activity was 1787.6 pg/mL.

**Q.** What about the Activity (RAW264.7 [3]) of the same molecule?
**A.** The Activity was 1374.3 pg/mL.

**Q.** And the Activity (RAW264.7 [4])?
**A.** The Activity was 4307.9 pg/mL.

**Q.** And the inhibition [5]?
**A.** Its inhibition is “Dose-dependent effect”.

**Q.** And the Activity (RAW264.7 [6])?
**A.** Its Activity is 447.9 pg/mL.

**Q.** And the Activity (RAW264.7 [7])?
**A.** The Activity was 4721.3 pg/mL.

**Q.** What about the Activity (RAW264.7 [8]) of the same molecule?
**A.** Its Activity is 4367.3 pg/mL.

**Q.** What about the Activity (RAW264.7 [9]) of the same molecule?
**A.** Its Activity is 470.1 pg/mL.

**Q.** And the Activity (RAW264.7 [10])?
**A.** Its Activity is 1177 pg/mL.

**Q.** What about the Activity (RAW264.7 [11]) of the same molecule?
**A.** The Activity was 4209.3 pg/mL.

**Q.** What about the Activity (RAW264.7 [12]) of the same molecule?
**A.** The Activity was 3927.4 pg/mL.

**Q.** And the Activity (RAW264.7 [13])?
**A.** Its Activity is 8796.7 pg/mL.

**Q.** And the Activity (Danio rerio)?
**A.** Its Activity is “Active”.

Source: ChEMBL document CHEMBL4257465, “Strigolactones: a plant phytohormone as novel anti-inflammatory agents” (Medchemcomm, 2018)
